ChEMBL document CHEMBL5653613 (Mol Cancer Ther, 2013)
Active and inactive are the calls of the source. The rule behind the calls is not given here.

Key:
[1] = (§1) Effect on doxorubicin resistance in human ZR-75-1 cells with compound-induced polyploidy assessed as change in doxorubicin-induced cytotoxicity by measuring increase in DOX IC50 at 5 umol/L preincubated for 72 hrs followed by compound washout and subsequent doxorubicin treatment for 72 hrs by MTS assay; assay type: functional, cell-based
[2] = (§2) Effect on bleomycin resistance in human T47D cells with compound-induced polyploidy assessed as change in bleomycin-induced cytotoxicity by measuring increase in bleomycin IC50 at 5 umol/L preincubated for 72 hrs followed by compound washout and subsequent bleomycin treatment for 72 hrs by MTS assay; assay type: functional, cell-based
T47D [3] = test: Induction of polyploidy in human T47D cells at 1 umol/L incubated for 72 hrs by microscopic analysis relative to control; assay type: functional; conditions: dose 1 µmol/L, at 1 µM
Procedure, shortened: (§3)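 Cells stained with Hema-3 and photographed under a light microscope with CCD camera. Polyploid cells scored as percent of the population.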

MCF7 [4] = test: Downregulation of histone H3 expression in human MCF7 cells at 5 umol/L incubated upto 72 hrs by Western blot analysis; assay type: functional, cell-based; conditions: dose 5.0 µmol/L
Procedure, shortened: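 Cells were treated with 5 µmol/L for 0, 24, 48 and 72 h. Lysates were immunoblotted for AURK-B, phospho-Ser10 histone H3 and total histone H3, with β-actin reprobe as the loading control. Detection by enhanced chemiluminescence.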

[5] = as §1, with “paclitaxel” for “doxorubicin”, “paclitaxel-induced” for “doxorubicin-induced”, “paclitaxel” for “DOX”; assay type: functional, cell-based
T47D [6] = test: Induction of apoptosis in human T47D cells assessed as necrotic cells at 5 umol/L incubated for 3 days by Annexin V/PI staining based flow cytometry (reference value: 0.6 %); assay type: functional; conditions: dose 5 µmol/L; time 3 day; at 5 µM
MCF7 [7] = test: Induction of polyploidy in human MCF7 cells assessed as cells with 2N chromosome contents at 5 uM incubated for 24 hrs by PI staining based flow cytometry (reference value: 52); assay type: functional
ZR-75-1 [8] = test: Induction of polyploidy in human ZR-75-1 cells assessed as cells with 4N chromosome contents at 5 uM incubated for 24 hrs by PI staining based flow cytometry (reference value: 35); assay type: functional
ZR-75-1 [9] = test: Induction of polyploidy in human ZR-75-1 cells assessed as cells with 8N chromosome contents at 5 uM incubated for 72 hrs by PI staining based flow cytometry (reference value: 0); assay type: functional
T47D [10] = test: Induction of polyploidy in human T47D cells assessed as cells with 8N chromosome contents at 5 uM incubated for 48 hrs by PI staining based flow cytometry (reference value: 0); assay type: functional
T47D [11] = test: (§4) Induction of cell cycle arrest at metaphase in human T47D cells assessed as disorganization of multipolar mitotic spindles at 5 umol/L preincubated for 24 hrs followed by extensive compound washout and subsequent culturing in compound-free media measured upto 3 days by immunofluorescence staining based analysis; assay type: functional; conditions: dose 5.0 µmol/L
ZR-75-1 [12] = test: Induction of cell death of human ZR-75-1 cells with RON-/- at 5 umol/L incubated for 72 hrs followed by media replacement without compound measured upto 10 days by microscopic analysis; assay type: functional, cell-based; conditions: dose 5.0 µmol/L
ZR-75-1 [13] = test: Induction of polyploidy in human ZR-75-1 cells assessed as cells with 2N chromosome contents at 5 uM incubated for 24 hrs by PI staining based flow cytometry (reference value: 48); assay type: functional
MCF7 [14] = test: Induction of polyploidy in human MCF7 cells at 5 uM incubated for 72 hrs by microscopic analysis; assay type: functional, cell-based; procedure, shortened: as §3
MCF7 [15] = test: Induction of polyploidy in human MCF7 cells assessed as cells with 16N chromosome contents at 5 uM incubated for 72 hrs by PI staining based flow cytometry (reference value: 0); assay type: functional
T47D [16] = test: Induction of polyploidy in human T47D cells assessed as cells with 8N chromosome contents at 5 uM incubated for 24 hrs by PI staining based flow cytometry (reference value: 0); assay type: functional
ZR-75-1 [17] = test: Induction of polyploidy in human ZR-75-1 cells at 1 umol/L incubated for 72 hrs by microscopic analysis relative to control; assay type: functional; conditions: dose 1 µmol/L, at 1 µM; procedure, shortened: as §3
T47D [18] = test: Induction of apoptosis in human T47D cells assessed as late cells at 5 umol/L incubated for 3 days by Annexin V/PI staining based flow cytometry (reference value: 2.9 %); assay type: functional; conditions: dose 5 µmol/L; time 3 day; at 5 µM
T47D [19] = test: as §4, with “120 mins” for “3 days”; assay type: functional; conditions: dose 5.0 µmol/L
Procedure, shortened: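 T-47D cells were treated at 37°C with 5 µmol/L for 24 h, washed extensively, then cultured in DMEM with 10% FBS for 30, 60 and 120 min. α- and γ-tubulin were detected by immunofluorescence with DAPI, imaged at 400×. The control was a 24 h preincubation with 5 µmol/L RO-3306. One of 2 experiments.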

[20] = as §2, with “ZR-75-1” for “T47D”; assay type: functional, cell-based
[21] = as §2, with “methotrexate” for “bleomycin”, “methotrexate-induced” for “bleomycin-induced”; assay type: functional, cell-based
T47D [22] = test: Induction of polyploidy in human T47D cell at 5 umol/L by microscopic analysis; assay type: functional, cell-based; conditions: dose 5.0 µmol/L, time 72.0 hrs, TDE = time-dependent effect
T47D [23] = test: Induction of polyploidy in human T47D cells with RON-/- at 5 umol/L incubated for 72 hrs by microscopic analysis (reference value: 83.5 %); assay type: functional; conditions: dose 5 µmol/L, at 5 µM
Procedure, shortened: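 Cells (2 106 per 60-mm dish) transiently transfected for 48 hours with 1 nmol/L scrambled or RON-specific siRNA, with knockdown confirmed by anti-RON Western blot. […] Polyploidy monitored and photographed by microscopy, with untransfected and scrambled-siRNA cells as comparators.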

MCF7 [24] = test: Induction of polyploidy in human MCF7 cells at 5 umol/L by microscopic analysis; assay type: functional, cell-based; conditions: dose 5.0 µmol/L, time 72.0 hrs, TDE = time-dependent effect
MCF7 [25] = test: Induction of polyploidy in human MCF7 cells assessed as cells with 2N chromosome contents at 5 uM incubated for 48 hrs by PI staining based flow cytometry (reference value: 52); assay type: functional
MCF7 [26] = test: Induction of polyploidy in human MCF7 cells assessed as cells with 8N chromosome contents at 5 uM incubated for 72 hrs by PI staining based flow cytometry (reference value: 0); assay type: functional
MCF7 [27] = test: Induction of polyploidy in human MCF7 cells assessed as cells with 4N chromosome contents at 5 uM incubated for 48 hrs by PI staining based flow cytometry (reference value: 36); assay type: functional
ZR-75-1 [28] = test: Induction of polyploidy in human ZR-75-1 cells assessed as cells with 16N chromosome contents at 5 uM incubated for 48 hrs by PI staining based flow cytometry (reference value: 0); assay type: functional
T47D [29] = test: Induction of apoptosis in human T47D cells assessed as viable cells at 5 umol/L incubated for 3 days by Annexin V/PI staining based flow cytometry (reference value: 95.7 %); assay type: functional; conditions: 72 h, dose 5 µmol/L, time 3 day, read-out: Activity
ZR-75-1 [30] = test: Induction of polyploidy in human ZR-75-1 cells assessed as cells with 8N chromosome contents at 5 uM incubated for 48 hrs by PI staining based flow cytometry (reference value: 0); assay type: functional
T47D [31] = test: Induction of polyploidy in human T47D cells assessed as cells with 2N chromosome contents at 5 uM incubated for 24 hrs by PI staining based flow cytometry (reference value: 48); assay type: functional
MCF7 [32] = test: Induction of apoptosis in human MCF7 cells assessed as late cells at 5 umol/L incubated for 3 days by Annexin V/PI staining based flow cytometry (reference value: 1.4 %); assay type: functional; conditions: dose 5 µmol/L; time 3 day; at 5 µM

CCOc1ccn(-c2ccc(F)cc2)c(=O)c1C(=O)Nc1ccc(Oc2ccnc(N)c2Cl)c(F)c1 [BMS-777607] showed an IC50 [1] of 1.18 µM, an IC50 [2] of 2.72 µM and an Activity (T47D [3]) of 14%. The Activity (MCF7 [4]) was “inactive”, the IC50 [5] was 0.0208 µM and the Activity (T47D [6]) was 2.4%. The Activity (MCF7 [7]) was 15.5, the Activity (ZR-75-1 [8]) was 45.5 and the Activity (ZR-75-1 [9]) was 20. The Activity (T47D [10]) was 23, the Activity (T47D [11]) was “Active” and the Activity (ZR-75-1 [12]) was “inactive”. The Activity (ZR-75-1 [13]) was 15.5, the Activity (MCF7 [14]) was “Active” and the Activity (MCF7 [15]) was 0. The Activity (T47D [16]) was 26, the Activity (ZR-75-1 [17]) was 11% and the Activity (T47D [18]) was 8.1%. The Activity (T47D [19]) was “Active”, the IC50 [20] was 2.26 µM and the IC50 [21] was 0.585 µM. The Activity (T47D [22]) was “Tde”, the Activity (T47D [23]) was 79.4% and the Activity (MCF7 [24]) was “Tde”. It also gave an Activity (MCF7 [25]) of 12, an Activity (MCF7 [26]) of 29 and an Activity (MCF7 [27]) of 38. The Activity (ZR-75-1 [28]) was 32, the viability at 5 µM (T47D [29]) was 87.3% and the Activity (ZR-75-1 [30]) was 20. The Activity (T47D [31]) was 7.5 and the Activity (MCF7 [32]) was 2%.
